Our source for the EC50 values is ChEMBL document CHEMBL3632609, “Hederagenin as a triterpene template for the development of new antitumor compounds” (Eur J Med Chem, 2015).

What all share (type): functional, cell-based
Assay [1] is described as follows: Cytotoxicity against human 518A2 cells assessed as cell survival after 96 hrs by sulforhodamine B assay. To be noted: 518A2, 96 h. The gist of the method:
(§1)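 Cells in exponential growth were seeded at densities that avoided confluence and, after 24 h, exposed to serial compound dilutions (0-30 μM, DMSO ≤0.5% final) for 96 h. Cells were then fixed with 10% TCA at 4 °C, washed with water, and stained with 0.4% SRB for about 20 min. Excess dye was removed with 1% acetic acid, bound dye was taken up in 10 mM Tris base, and absorbance was read at 570 nm.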
On the technique in general: Sulforhodamine B stains cellular protein and so reports cell mass.

A further assay relates to HT-29. Briefly: Cytotoxicity against human HT-29 cells assessed as cell survival after 96 hrs by sulforhodamine B assay. To be noted: HT-29, 96 h. The gist of the method: as §1
In the next assay the test system is A549. Briefly: Cytotoxicity against human A549 cells assessed as cell survival after 96 hrs by sulforhodamine B assay. To be noted: A549, 96 h. The gist of the method: as §1
The next assay concerns MCF7. Briefly: Cytotoxicity against human MCF7 cells assessed as cell survival after 96 hrs by sulforhodamine B assay. The settings on record: MCF7, 96 h. The gist of the method:
as §1

The test system of a further assay is A2780. The experiment in a line: Cytotoxicity against human A2780 cells assessed as cell survival after 96 hrs by sulforhodamine B assay. The settings on record: A2780, 96 h. The gist of the method: as §1
A further assay deals with 8505C. Briefly: Cytotoxicity against human 8505C cells assessed as cell survival after 96 hrs by sulforhodamine B assay. The gist of the method:
as §1

As usually defined, the EC50 is the concentration giving half of the maximal effect.

`CC1(C)CC[C@]2(C(=O)OCc3ccccc3)CC[C@]3(C)C(=CC[C@@H]4[C@@]5(C)CC[C@H](O)[C@@](C)(CO)[C@@H]5CC[C@]43C)[C@@H]2C1`: the EC50 was 7.8 µM in assay [1]; 9.5 µM in the assay with HT-29; 7 µM in the assay with A549; 7.9 µM with MCF7; 9.7 µM in the assay on A2780; 7.6 µM with 8505C.

For the compound `CC1(C)CC[C@]2(C(=O)OCc3cccc(Br)c3)CC[C@]3(C)C(=CC[C@@H]4[C@@]5(C)CC[C@H](O)[C@@](C)(CO)[C@@H]5CC[C@]43C)[C@@H]2C1`, the EC50 in assay [1] stood at 13.8 µM; in the assay with HT-29 it was 15.3 µM; with A549, 14.2 µM; with MCF7, 14.2 µM; in the assay with A2780, 14.6 µM; in the assay on 8505C it was 13.7 µM.

Regarding `CC1(C)CC[C@]2(C(=O)OCc3c(F)c(F)c(F)c(F)c3F)CC[C@]3(C)C(=CC[C@@H]4[C@@]5(C)CC[C@H](O)[C@@](C)(CO)[C@@H]5CC[C@]43C)[C@@H]2C1`, the EC50 amounted to 12.9 µM in assay [1]; 16.1 µM in the assay on HT-29; 14.8 µM in the assay with A549; 16.5 µM in the assay on MCF7; 13.1 µM with A2780; 14.1 µM in the assay with 8505C.

For the compound `CC1(C)CC[C@]2(C(=O)OCc3ccccc3F)CC[C@]3(C)C(=CC[C@@H]4[C@@]5(C)CC[C@H](O)[C@@](C)(CO)[C@@H]5CC[C@]43C)[C@@H]2C1`, the EC50 in assay [1] amounted to 10 µM; in the assay with HT-29 it was 13.2 µM; in the assay with A549, 13.2 µM; with MCF7 it was 12.5 µM; with A2780, 13.4 µM; in the assay with 8505C, 11.2 µM.

As for `CC1(C)CC[C@]2(C(=O)OCc3ccc(F)cc3)CC[C@]3(C)C(=CC[C@@H]4[C@@]5(C)CC[C@H](O)[C@@](C)(CO)[C@@H]5CC[C@]43C)[C@@H]2C1`, the EC50 in assay [1] is 10.2 µM; with HT-29 it was 11.3 µM; in the assay on A549 it was 8.5 µM; in the assay with MCF7, 9.2 µM; with A2780, 11.4 µM; with 8505C, 6.7 µM.

With `CC1(C)CC[C@]2(C(=O)OCc3cccc(Cl)c3)CC[C@]3(C)C(=CC[C@@H]4[C@@]5(C)CC[C@H](O)[C@@](C)(CO)[C@@H]5CC[C@]43C)[C@@H]2C1`, the EC50 in assay [1] was determined as 11.7 µM; in the assay with HT-29, 14.8 µM; in the assay with A549, 13 µM; with MCF7 it was 13 µM; with A2780, 13.8 µM; with 8505C, 11.9 µM.

In the case of `Cc1ccccc1COC(=O)[C@]12CCC(C)(C)C[C@H]1C1=CC[C@@H]3[C@@]4(C)CC[C@H](O)[C@@](C)(CO)[C@@H]4CC[C@@]3(C)[C@]1(C)CC2`, the EC50 in assay [1] was found to be 9 µM; with HT-29, 13.2 µM; with A549, 12.6 µM; in the assay on MCF7, 11.3 µM; in the assay with A2780, 12.9 µM; in the assay with 8505C it was 8.4 µM.

Regarding `CC1(C)CC[C@]2(C(=O)OCCC3OCCCO3)CC[C@]3(C)C(=CC[C@@H]4[C@@]5(C)CC[C@H](O)[C@@](C)(CO)[C@@H]5CC[C@]43C)[C@@H]2C1`, the EC50 in assay [1] amounted to 11.1 µM; in the assay with HT-29 it was 13.4 µM; in the assay on A549 it was 13.1 µM; with MCF7, 12.7 µM; with A2780 it was 15 µM; with 8505C it was 13.1 µM.

As for `CC1(C)CC[C@]2(C(=O)OCc3c(F)cccc3F)CC[C@]3(C)C(=CC[C@@H]4[C@@]5(C)CC[C@H](O)[C@@](C)(CO)[C@@H]5CC[C@]43C)[C@@H]2C1`, the EC50 in assay [1] stood at 7.5 µM; with HT-29, 12 µM; with A549 it was 11.7 µM; in the assay with MCF7 it was 10.2 µM; in the assay with A2780, 11.6 µM; in the assay on 8505C, 8.7 µM.

On to `CC1(C)CC[C@]2(C(=O)NCc3ccccc3)CC[C@]3(C)C(=CC[C@@H]4[C@@]5(C)CC[C@H](O)[C@@](C)(CO)[C@@H]5CC[C@]43C)[C@@H]2C1`, for which the EC50 in assay [1] came to 13.7 µM; with HT-29, 15.1 µM; in the assay on A549, 15.7 µM; in the assay on MCF7, 14.6 µM; with A2780 it was 11.4 µM; in the assay with 8505C, 13.5 µM.

Consider `CC1(C)CC[C@]2(C(=O)OCc3ccc([N+](=O)[O-])cc3)CC[C@]3(C)C(=CC[C@@H]4[C@@]5(C)CC[C@H](O)[C@@](C)(CO)[C@@H]5CC[C@]43C)[C@@H]2C1`, for which the EC50 in assay [1] came out at 8.4 µM; in the assay on HT-29, 7.8 µM; with A549, 6.5 µM; in the assay on MCF7 it was 7.8 µM; with A2780, 7.8 µM; with 8505C, 6.1 µM.

Turning to `CC1(C)CC[C@]2(C(=O)OCc3ccccc3Cl)CC[C@]3(C)C(=CC[C@@H]4[C@@]5(C)CC[C@H](O)[C@@](C)(CO)[C@@H]5CC[C@]43C)[C@@H]2C1`, the EC50 in assay [1] worked out at 11.7 µM; in the assay on HT-29, 13.5 µM; in the assay with A549, 13.6 µM; with MCF7, 12.7 µM; with A2780, 13.6 µM; with 8505C, 9.5 µM.

For the compound `CC1(C)CC[C@]2(C(=O)OCc3ccccc3Br)CC[C@]3(C)C(=CC[C@@H]4[C@@]5(C)CC[C@H](O)[C@@](C)(CO)[C@@H]5CC[C@]43C)[C@@H]2C1`, the EC50 worked out at 10.9 µM in assay [1]; 14.3 µM in the assay on HT-29; 13.2 µM in the assay on A549; 12.7 µM in the assay on MCF7; 14.3 µM in the assay on A2780; 7.8 µM with 8505C.

Take `CC1(C)CC[C@]2(C(=O)OCc3ccccc3[N+](=O)[O-])CC[C@]3(C)C(=CC[C@@H]4[C@@]5(C)CC[C@H](O)[C@@](C)(CO)[C@@H]5CC[C@]43C)[C@@H]2C1`: the EC50 in assay [1] was determined as 10.3 µM; in the assay on HT-29, 12.8 µM; in the assay on A549, 10.9 µM; in the assay on MCF7, 10.2 µM; in the assay on A2780, 12.9 µM; in the assay on 8505C, 8.8 µM.

In the case of `C#CCNC(=O)[C@]12CCC(C)(C)C[C@H]1C1=CC[C@@H]3[C@@]4(C)CC[C@H](O)[C@@](C)(CO)[C@@H]4CC[C@@]3(C)[C@]1(C)CC2`, the EC50 in assay [1] turned out to be 21.6 µM; in the assay with HT-29, 17.3 µM; with A549, 16.8 µM; in the assay with MCF7, 17 µM; in the assay on A2780, 14.8 µM; in the assay on 8505C, 22.1 µM.

For `Cc1ccc(COC(=O)[C@]23CCC(C)(C)C[C@H]2C2=CC[C@@H]4[C@@]5(C)CC[C@H](O)[C@@](C)(CO)[C@@H]5CC[C@@]4(C)[C@]2(C)CC3)cc1`, the EC50 in assay [1] was found to be 11.8 µM; in the assay with HT-29 it was 14.8 µM; in the assay on A549 it was 13.7 µM; in the assay on MCF7 it was 13.7 µM; with A2780, 14.7 µM; in the assay with 8505C it was 8.8 µM.

As to `C#CCOC(=O)[C@]12CCC(C)(C)C[C@H]1C1=CC[C@@H]3[C@@]4(C)CC[C@H](O)[C@@](C)(CO)[C@@H]4CC[C@@]3(C)[C@]1(C)CC2`, the EC50 in assay [1] worked out at 12.4 µM; in the assay with HT-29 it was 17.7 µM; with A549, 15.9 µM; with MCF7, 15.4 µM; in the assay with A2780 it was 17 µM; in the assay on 8505C, 13.2 µM.

For the compound `CC1(C)CC[C@]2(C(=O)OCc3ccc(F)cc3F)CC[C@]3(C)C(=CC[C@@H]4[C@@]5(C)CC[C@H](O)[C@@](C)(CO)[C@@H]5CC[C@]43C)[C@@H]2C1`, the EC50 in assay [1] was found to be 9.5 µM; in the assay on HT-29 it was 13 µM; in the assay on A549, 11.4 µM; with MCF7, 11.5 µM; in the assay on A2780, 12.9 µM; with 8505C, 8 µM.

Turning to `CC1(C)CC[C@]2(C(=O)OCc3c(Cl)cccc3Cl)CC[C@]3(C)C(=CC[C@@H]4[C@@]5(C)CC[C@H](O)[C@@](C)(CO)[C@@H]5CC[C@]43C)[C@@H]2C1`, the EC50 in assay [1] amounted to 9.2 µM; with HT-29, 13.3 µM; in the assay on A549, 12.9 µM; in the assay on MCF7, 12.7 µM; with A2780, 14.4 µM; with 8505C, 9.4 µM.

On to `CC1(C)CC[C@]2(C(=O)NCCN3CCOCC3)CC[C@]3(C)C(=CC[C@@H]4[C@@]5(C)CC[C@H](O)[C@@](C)(CO)[C@@H]5CC[C@]43C)[C@@H]2C1`, for which the EC50 (in assay [1]; with HT-29; in the assay on A549; in the assay on MCF7; in the assay with A2780; in the assay with 8505C) was over 30 µM in each case.

For `CC1(C)CC[C@]2(C(=O)On3nnc4ccccc43)CC[C@]3(C)C(=CC[C@@H]4[C@@]5(C)CC[C@H](O)[C@@](C)(CO)[C@@H]5CC[C@]43C)[C@@H]2C1`, the EC50 in assay [1] stood at 8.6 µM; in the assay on HT-29, 11.2 µM; in the assay with A549 it was 9.5 µM; in the assay on MCF7 it was 7.7 µM; in the assay with A2780, 8.8 µM; in the assay with 8505C, 9.5 µM.

Turning to `CC1(C)CC[C@]2(C(=O)OCc3ccc(Br)cc3)CC[C@]3(C)C(=CC[C@@H]4[C@@]5(C)CC[C@H](O)[C@@](C)(CO)[C@@H]5CC[C@]43C)[C@@H]2C1`, the EC50 came out at 11.6 µM in assay [1]; 13.7 µM in the assay on HT-29; 13.5 µM in the assay on A549; 13.5 µM in the assay with MCF7; 13.2 µM with A2780; 8.6 µM in the assay with 8505C.

Take `CC1(C)CC[C@]2(C(=O)O)CC[C@]3(C)C(=CC[C@@H]4[C@@]5(C)CC[C@H](O)[C@@](C)(CO)[C@@H]5CC[C@]43C)[C@@H]2C1` [HEDERAGENIN]: the EC50 was 34.9 µM in assay [1]; 50 µM with HT-29; 29 µM in the assay on A549; 25.7 µM with MCF7; 19.9 µM in the assay with A2780; 38 µM with 8505C.
